Experimental data as given in ChEMBL document CHEMBL5712901, “DOT1L inhibition blocks multiple myeloma cell proliferation by suppressing IRF4-MYC signaling” (2019).
Active and inactive are the calls of the source. The rule behind the calls is not given here.

How the values were obtained:
Assay type in all cases: functional, cell-based
Conditions in all cases: time <= 14.0 day
[1] = test system: KMS-12-PE; experiment: Antiproliferative activity against human KMS-12-PE cells treated upto 14 days with replacement of fresh medium containing drug every 3 to 4 days by cell counting kit-8 method
In short: (§1)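 Screen of histone methylation modifier inhibitors in 6-well plates at 3 × 10^4 to 1 × 10^5 cells/well. Drug at 1 μM or DMSO for up to 14 days, with medium and drug refreshed every 3-4 days. CCK-8 read on days 3-4 and 11-14. Values normalized to DMSO; mean of 5 replications ± SEM; unpaired two-sided t-test.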

[2] = test system: RPMI-8226; experiment: Antiproliferative activity against human RPMI-8226 cells treated upto 14 days with replacement of fresh medium containing drug every 3 to 4 days by cell counting kit-8 method; in short: as §1
[3] = test system: U-266; experiment: Antiproliferative activity against human […] cells treated upto 14 days with replacement of fresh medium containing drug every 3 to 4 days by cell counting kit-8 method; in short: as §1
[4] = test system: KMS-12-BM; experiment: Antiproliferative activity against human KMS-12-BM cells treated upto 14 days with replacement of fresh medium containing drug every 3 to 4 days by cell counting kit-8 method
In short: (§2)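 Screen of histone methylation modifier inhibitors: myeloma cells seeded at 3 × 10^4 to 1 × 10^5 cells/well, exposed to 1 μM inhibitor or DMSO for up to 14 days. Viability read by CCK-8 absorbance at early (days 3-4) and late (days 11-14) time points, normalized to DMSO; means of 5 replications, SEM, unpaired two-sided t-test.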

[5] = test system: MM1.S; experiment: Antiproliferative activity against human MM1.S cells treated upto 14 days with replacement of fresh medium containing drug every 3 to 4 days by cell counting kit-8 method; in short: as §2

`CC[C@H](C)n1cc(C)c2c(C(=O)NCc3c(C)cc(C)[nH]c3=O)cc(-c3ccc(N4CCNCC4)nc3)cc21` was tested, and the Activity [1] was “inactive”.
In the case of `O=C(O)c1ccc(CN2CCC(CN[C@@H]3C[C@H]3c3ccccc3)CC2)cc1`, the Activity [2] is reported as “inactive” and the Activity [3] is reported as “inactive”.
In the case of `N[C@@H]1C[C@H]1c1cc(F)cc(F)c1OCc1ccccc1`, the Activity [4] is reported as “inactive” and the Activity [5] is reported as “inactive”.
For `COc1cc2c(NC3CCN(C(C)C)CC3)nc(C3CCCCC3)nc2cc1OCCCN1CCCC1`, the Activity [1] was “inactive”.
